In ChEMBL document CHEMBL1255456, “Effect of NlpE overproduction on multidrug resistance in Escherichia coli” (2010):
Converted amounts (≈) assume the structure as drawn. The source made the active and inactive calls. The rule behind the calls is not given here.

Assays:
Escherichia coli [1] = experiment: Antibacterial activity against Escherichia coli NKE96 harboring deletion mutation in acrB protein; type: functional
Escherichia coli [2] = experiment: Antibacterial activity against Escherichia coli NKE154 harboring vector expressing acrB deletion mutant; type: functional
Escherichia coli [3] = experiment: Antibacterial activity against Escherichia coli NKE155 harboring deletion mutation in acrB protein and plasmid expressing nlpE gene; type: functional
Escherichia coli [4] = experiment: Antibacterial activity against Escherichia coli NKE127 harboring deletion mutation in acrB and cpxAR protein; type: functional
Escherichia coli [5] = experiment: Antibacterial activity against Escherichia coli NKE158 harboring deletion mutation in acrB protein and vector expressing cpxAR gene; type: functional
Escherichia coli [6] = experiment: Antibacterial activity against Escherichia coli NKE159 harboring deletion mutation in acrB, cpxAR protein and plasmid expressing nlpE gene; type: functional
Escherichia coli [7] = experiment: Antibacterial activity against Escherichia coli NKE128 harboring deletion mutation in acrB and tolC protein; type: functional
Escherichia coli [8] = experiment: Antibacterial activity against Escherichia coli NKE160 harboring deletion mutation in acrB protein and vector expressing tolC gene; type: functional
Escherichia coli [9] = experiment: Antibacterial activity against Escherichia coli NKE161 harboring deletion mutation in acrB protein, vector expressing tolC gene and plasmid expressing nlpE gene; type: functional
Escherichia coli [10] = experiment: Antibacterial activity against Escherichia coli NKE126 harboring deletion mutation in acrB and acrD protein; type: functional
Escherichia coli [11] = experiment: Antibacterial activity against Escherichia coli NKE156 harboring deletion mutation in acrB protein and vector expressing acrD gene; type: functional
Escherichia coli [12] = experiment: Antibacterial activity against Escherichia coli NKE157 harboring deletion mutation in acrB, acrD protein and plasmid expressing nlpE gene; type: functional
Escherichia coli [13] = experiment: Antibacterial activity against Escherichia coli NKE1365 harboring deletion mutation in acrB and mdtABC protein; type: functional
Escherichia coli [14] = experiment: Antibacterial activity against Escherichia coli NKE1366 harboring deletion mutation in acrB and vector expressing mdtABC gene; type: functional
Escherichia coli [15] = experiment: Antibacterial activity against Escherichia coli NKE1367 harboring deletion mutation in acrB, mdtABC protein and plasmid expressing nlpE gene; type: functional
Escherichia coli [16] = experiment: Antibacterial activity against Escherichia coli NKE1316 harboring deletion mutation in acrB, acrD and mdtABC protein; type: functional
Escherichia coli [17] = experiment: Antibacterial activity against Escherichia coli NKE1369 harboring deletion mutation in acrB, acrD, mdtABC protein and plasmid expressing nlpE gene; type: functional
Escherichia coli [18] = experiment: Antibacterial activity against Escherichia coli NKE1359 harboring deletion mutation in acrB protein and plasmid expressing BADnlpE gene in presence of increasing concentration of arabinose; type: functional, organism-based
Outline: (§1)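 ΔacrB host carrying empty pBAD33 or pBAD33 with nlpE under the arabinose-inducible PBAD promoter. MICs of oxacillin, cloxacillin, nafcillin, cefamandole, aztreonam, novobiocin, deoxycholate and kanamycin were measured with arabinose at several concentrations from 0 to 10,000 μM. Each MIC determination was repeated at least three times.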

Escherichia coli [19] = experiment: Antibacterial activity against Escherichia coli NKE1355 harboring deletion mutation in acrB protein and plasmid expressing BAD gene in presence of increasing concentration of arabinose; type: functional, organism-based; outline: as §1
Escherichia coli [20] = experiment: Antibacterial activity against Escherichia coli NKE1368 harboring deletion mutation in acrB, acrD and mdtABC genes and carrying empty pHSG398 vector

Row | SMILES | MIC (Escherichia coli [1]) [µg/mL] | MIC (Escherichia coli [2]) [µg/mL] | MIC (Escherichia coli [3]) [µg/mL] | MIC (Escherichia coli [4]) [µg/mL] | MIC (Escherichia coli [5]) [µg/mL] | MIC (Escherichia coli [6]) [µg/mL] | MIC (Escherichia coli [7]) [µg/mL] | MIC (Escherichia coli [8]) [µg/mL] | MIC (Escherichia coli [9]) [µg/mL] | MIC (Escherichia coli [10]) [µg/mL] | MIC (Escherichia coli [11]) [µg/mL] | MIC (Escherichia coli [12]) [µg/mL] | MIC (Escherichia coli [13]) [µg/mL] | MIC (Escherichia coli [14]) [µg/mL] | MIC (Escherichia coli [15]) [µg/mL] | MIC (Escherichia coli [16]) [µg/mL] | MIC (Escherichia coli [17]) [µg/mL] | Activity (Escherichia coli [18]) | Activity (Escherichia coli [19]) | MIC (Escherichia coli [20]) [µg/mL]
1 | NC[C@H]1O[C@H](O[C@H]2[C@H](O)[C@@H](O[C@H]3O[C@H](CO)[C@@H](O)[C@H](N)[C@H]3O)[C@H](N)C[C@@H]2N)[C@H](O)[C@@H](O)[C@@H]1O [KANAMYCIN] | 2 (≈ 4.13 µM) | 2 (≈ 4.13 µM) | 8 (≈ 16.5 µM) | 1 (≈ 2.06 µM) | 1 (≈ 2.06 µM) | 1 (≈ 2.06 µM) | 1 (≈ 2.06 µM) | 1 (≈ 2.06 µM) | 2 (≈ 4.13 µM) | 2 (≈ 4.13 µM) | 2 (≈ 4.13 µM) | 4 (≈ 8.26 µM) | 2 (≈ 4.13 µM) | 2 (≈ 4.13 µM) | 8 (≈ 16.5 µM) | 2 (≈ 4.13 µM) | 4 (≈ 8.26 µM) | inactive | Active | 2 (≈ 4.13 µM)
2 | C[C@H](CCC(=O)O)[C@H]1CC[C@H]2[C@@H]3CC[C@@H]4C[C@H](O)CC[C@]4(C)[C@H]3C[C@H](O)[C@]12C [DEOXYCHOLIC ACID] | 5000 (≈ 12700 µM) | 5000 (≈ 12700 µM) | 40000 (≈ 102000 µM) | 2500 (≈ 6370 µM) | 2500 (≈ 6370 µM) | 2500 (≈ 6370 µM) | 156 (≈ 397 µM) | 156 (≈ 397 µM) | 156 (≈ 397 µM) | 5000 (≈ 12700 µM) | 5000 (≈ 12700 µM) | 10000 (≈ 25500 µM) | 5000 (≈ 12700 µM) | 5000 (≈ 12700 µM) | 10000 (≈ 25500 µM) | 2500 (≈ 6370 µM) | 2500 (≈ 6370 µM) | inactive | Active | 2500 (≈ 6370 µM)
3 | Cn1nnnc1SCC1=C(C(=O)O)N2C(=O)[C@@H](NC(=O)[C@H](O)c3ccccc3)[C@H]2SC1 [CEFAMANDOLE] | 0.063 (≈ 0.136 µM) | 0.063 (≈ 0.136 µM) | 0.25 (≈ 0.541 µM) | 0.063 (≈ 0.136 µM) | 0.063 (≈ 0.136 µM) | 0.063 (≈ 0.136 µM) | 0.063 (≈ 0.136 µM) | 0.063 (≈ 0.136 µM) | 0.063 (≈ 0.136 µM) | 0.063 (≈ 0.136 µM) | 0.063 (≈ 0.136 µM) | 0.13 (≈ 0.281 µM) | 0.063 (≈ 0.136 µM) | 0.063 (≈ 0.136 µM) | 0.13 (≈ 0.281 µM) | 0.063 (≈ 0.136 µM) | 0.063 (≈ 0.136 µM) | inactive | Active | 0.063 (≈ 0.136 µM)
4 | CC1(C)S[C@@H]2[C@H](NC(=O)C(C(=O)O)c3ccccc3)C(=O)N2[C@H]1C(=O)O (some centres undefined) [CARBENICILLIN] | 1 (≈ 2.64 µM) | 1 (≈ 2.64 µM) | 8 (≈ 21.1 µM) | 1 (≈ 2.64 µM) | 1 (≈ 2.64 µM) | 1 (≈ 2.64 µM) | 1 (≈ 2.64 µM) | 1 (≈ 2.64 µM) | 1 (≈ 2.64 µM) | 1 (≈ 2.64 µM) | 1 (≈ 2.64 µM) | 2 (≈ 5.29 µM) | 1 (≈ 2.64 µM) | 1 (≈ 2.64 µM) | 4 (≈ 10.6 µM) | 1 (≈ 2.64 µM) | 1 (≈ 2.64 µM) |  |  | 1 (≈ 2.64 µM)
5 | NC(=O)OC[C@@H]1[C@H](NC(=O)/C(=N\OCC(=O)O)c2csc(N)n2)C(=O)N1S(=O)(=O)O [CARUMONAM] | 0.031 (≈ 0.0665 µM) | 0.031 (≈ 0.0665 µM) | 0.25 (≈ 0.536 µM) | 0.031 (≈ 0.0665 µM) | 0.031 (≈ 0.0665 µM) | 0.031 (≈ 0.0665 µM) | 0.031 (≈ 0.0665 µM) | 0.031 (≈ 0.0665 µM) | 0.031 (≈ 0.0665 µM) | 0.031 (≈ 0.0665 µM) | 0.031 (≈ 0.0665 µM) | 0.063 (≈ 0.135 µM) | 0.031 (≈ 0.0665 µM) | 0.031 (≈ 0.0665 µM) | 0.13 (≈ 0.279 µM) | 0.031 (≈ 0.0665 µM) | 0.031 (≈ 0.0665 µM) |  |  | 0.031 (≈ 0.0665 µM)
6 | Cc1onc(-c2ccccc2)c1C(=O)N[C@@H]1C(=O)N2[C@@H]1SC(C)(C)[C@@H]2C(=O)O [OXACILLIN] | 1 (≈ 2.49 µM) | 1 (≈ 2.49 µM) | 8 (≈ 19.9 µM) | 0.5 (≈ 1.25 µM) | 0.5 (≈ 1.25 µM) | 0.5 (≈ 1.25 µM) | 0.5 (≈ 1.25 µM) | 0.5 (≈ 1.25 µM) | 0.5 (≈ 1.25 µM) | 0.5 (≈ 1.25 µM) | 0.5 (≈ 1.25 µM) | 2 (≈ 4.98 µM) | 1 (≈ 2.49 µM) | 1 (≈ 2.49 µM) | 4 (≈ 9.96 µM) | 0.5 (≈ 1.25 µM) | 0.5 (≈ 1.25 µM) | inactive | Active | 0.5 (≈ 1.25 µM)
7 | CCOc1ccc2ccccc2c1C(=O)N[C@@H]1C(=O)N2[C@@H]1SC(C)(C)[C@@H]2C(=O)O [NAFCILLIN] | 2 (≈ 4.83 µM) | 2 (≈ 4.83 µM) | 16 (≈ 38.6 µM) | 1 (≈ 2.41 µM) | 1 (≈ 2.41 µM) | 1 (≈ 2.41 µM) | 1 (≈ 2.41 µM) | 1 (≈ 2.41 µM) | 1 (≈ 2.41 µM) | 1 (≈ 2.41 µM) | 1 (≈ 2.41 µM) | 4 (≈ 9.65 µM) | 1 (≈ 2.41 µM) | 1 (≈ 2.41 µM) | 4 (≈ 9.65 µM) | 1 (≈ 2.41 µM) | 1 (≈ 2.41 µM) | inactive | Active | 1 (≈ 2.41 µM)
8 | Cc1onc(-c2ccccc2Cl)c1C(=O)N[C@@H]1C(=O)N2[C@@H]1SC(C)(C)[C@@H]2C(=O)O [CLOXACILLIN] | 1 (≈ 2.29 µM) | 1 (≈ 2.29 µM) | 16 (≈ 36.7 µM) | 1 (≈ 2.29 µM) | 1 (≈ 2.29 µM) | 1 (≈ 2.29 µM) | 0.25 (≈ 0.574 µM) | 0.25 (≈ 0.574 µM) | 0.25 (≈ 0.574 µM) | 1 (≈ 2.29 µM) | 1 (≈ 2.29 µM) | 2 (≈ 4.59 µM) | 1 (≈ 2.29 µM) | 1 (≈ 2.29 µM) | 4 (≈ 9.18 µM) | 0.5 (≈ 1.15 µM) | 0.5 (≈ 1.15 µM) | inactive | Active | 0.5 (≈ 1.15 µM)
9 | CO[C@@H]1[C@@H](OC(N)=O)[C@@H](O)[C@H](Oc2ccc3c(O)c(NC(=O)c4ccc(O)c(CC=C(C)C)c4)c(=O)oc3c2C)OC1(C)C [NOVOBIOCIN] | 4 (≈ 6.53 µM) | 4 (≈ 6.53 µM) | 16 (≈ 26.1 µM) | 4 (≈ 6.53 µM) | 4 (≈ 6.53 µM) | 4 (≈ 6.53 µM) | 2 (≈ 3.26 µM) | 2 (≈ 3.26 µM) | 2 (≈ 3.26 µM) | 4 (≈ 6.53 µM) | 4 (≈ 6.53 µM) | 8 (≈ 13.1 µM) | 4 (≈ 6.53 µM) | 4 (≈ 6.53 µM) | 8 (≈ 13.1 µM) | 2 (≈ 3.26 µM) | 2 (≈ 3.26 µM) | inactive | Active | 2 (≈ 3.26 µM)
10 | CC1(C)S[C@@H]2[C@H](NC(=O)C(c3ccccc3)S(=O)(=O)O)C(=O)N2[C@H]1C(=O)O (some centres undefined) [SULBENICILLIN] | 2 (≈ 4.83 µM) | 2 (≈ 4.83 µM) | 16 (≈ 38.6 µM) | 1 (≈ 2.41 µM) | 1 (≈ 2.41 µM) | 1 (≈ 2.41 µM) | 1 (≈ 2.41 µM) | 1 (≈ 2.41 µM) | 1 (≈ 2.41 µM) | 1 (≈ 2.41 µM) | 1 (≈ 2.41 µM) | 2 (≈ 4.83 µM) | 2 (≈ 4.83 µM) | 2 (≈ 4.83 µM) | 8 (≈ 19.3 µM) | 1 (≈ 2.41 µM) | 1 (≈ 2.41 µM) |  |  | 1 (≈ 2.41 µM)
11 | C[C@H]1[C@H](NC(=O)/C(=N\OC(C)(C)C(=O)O)c2csc(N)n2)C(=O)N1S(=O)(=O)O [AZTREONAM] | 0.063 (≈ 0.145 µM) | 0.063 (≈ 0.145 µM) | 0.25 (≈ 0.574 µM) | 0.063 (≈ 0.145 µM) | 0.063 (≈ 0.145 µM) | 0.063 (≈ 0.145 µM) | 0.063 (≈ 0.145 µM) | 0.063 (≈ 0.145 µM) | 0.063 (≈ 0.145 µM) | 0.063 (≈ 0.145 µM) | 0.063 (≈ 0.145 µM) | 0.063 (≈ 0.145 µM) | 0.063 (≈ 0.145 µM) | 0.063 (≈ 0.145 µM) | 0.25 (≈ 0.574 µM) | 0.063 (≈ 0.145 µM) | 0.063 (≈ 0.145 µM) | inactive | Active | 0.063 (≈ 0.145 µM)
